{"source": "ChEMBL document CHEMBL4024779", "about": "“Novel Terminal Bipheny-Based Diapophytoene Desaturases (CrtN) Inhibitors as Anti-MRSA/VISR/LRSA Agents with Reduced hERG Activity” (J Med Chem, 2018)", "key": {"Staphylococcus aureus [1]": {"system": "Staphylococcus aureus", "assay": "In vivo anti-virulence activity against methicillin-resistant Staphylococcus aureus NF65Y infected in BALB/c mouse model assessed as reduction in bacterial load in heart at 0.1 mg bid for 3.5 days administered intraperitoneally 6 hrs post infection by serial dilution method relative to vancomycin", "type": "functional, organism-based", "in_short": "(§1)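 Mice infected retro-orbitally with S. aureus NF65Y (3.5 × 10^8 CFU) or XN108 (2.1 × 10^8 CFU). Test compound given i.p. b.i.d. starting 6 h post-infection. […] Log10 CFU per kidney and heart counted. Two-tailed Mann−Whitney test.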"}, "Staphylococcus aureus [2]": {"system": "Staphylococcus aureus", "assay": "In vivo anti-virulence activity against methicillin-resistant Staphylococcus aureus XN108 infected in BALB/c mouse model assessed as reduction in bacterial load in kidney at 0.1 mg bid for 3.5 days administered intraperitoneally 6 hrs post infection by serial dilution method relative to linezolid", "type": "functional, organism-based", "in_short": "as §1"}, "[3]": {"assay": "AUC (0 to 24 hrs) in Sprague-Dawley rat at 10 mg/kg, po administered as single dose by LC-MS/MS analysis", "type": "ADME, organism-based", "set-up": "time < 24 hr, dose 10 mg/kg, route oral", "details": "in vivo"}, "Cytochrome P450 3A4": {"biological_target": "Cytochrome P450 3A4 (Homo sapiens, UniProt P08684)", "sequence (P08684 whole entry)": "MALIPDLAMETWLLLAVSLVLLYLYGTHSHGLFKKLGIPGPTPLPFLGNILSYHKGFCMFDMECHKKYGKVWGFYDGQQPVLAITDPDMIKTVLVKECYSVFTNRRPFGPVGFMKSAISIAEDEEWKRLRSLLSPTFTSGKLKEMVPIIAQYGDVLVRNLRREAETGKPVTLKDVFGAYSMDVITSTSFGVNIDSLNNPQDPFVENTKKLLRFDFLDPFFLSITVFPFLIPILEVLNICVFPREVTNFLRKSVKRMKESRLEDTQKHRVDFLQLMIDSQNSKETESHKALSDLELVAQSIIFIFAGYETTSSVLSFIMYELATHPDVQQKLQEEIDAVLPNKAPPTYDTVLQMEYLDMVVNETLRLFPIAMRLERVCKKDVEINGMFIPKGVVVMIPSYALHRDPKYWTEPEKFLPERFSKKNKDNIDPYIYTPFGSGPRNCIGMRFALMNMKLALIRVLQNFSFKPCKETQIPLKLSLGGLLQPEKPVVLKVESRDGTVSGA", "assay": "Inhibition of CYP3A4 in human liver microsomes using testosterone as substrate upto 10 uM after 5 mins in presence of NADPH by LC-MS/MS analysis", "type": "ADME"}, "Rattus norvegicus [4]": {"system": "Rattus norvegicus", "assay": "Toxicity in Sprague-Dawley rat at 60 to 1000 mg/kg, po administered as single dose assessed as poisoning symptoms measured during 2 weeks post administration", "type": "organism-based", "details": "in vivo, 336 h", "in_short": "(§2)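 Rats, 30 in total, randomised into three groups. Each received a single oral dose of 60, 250 or 1000 mg/kg on day 1. Poisoning symptoms, mortality, behaviour, water and food consumption and body weight monitored immediately and over 2 weeks.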"}, "Rattus norvegicus [5]": {"system": "Rattus norvegicus", "assay": "Toxicity in Sprague-Dawley rat at 60 to 1000 mg/kg, po administered as single dose assessed as abnormal behavior measured during 2 weeks post administration", "type": "organism-based", "details": "in vivo, 336 h", "in_short": "as §2"}, "[6]": {"assay": "Inhibition of CrtN in methicillin-resistant Staphylococcus aureus LRSA56 assessed as reduction in staphyloxanthin levels after 48 hrs by spectrophotometric method-based pigment inhibition assay"}}, "note": "pIC50: −log10 of the molar value. The source made the active and inactive calls. No cut-off for these calls is given here."}
{"smiles": "CN(C/C=C/c1ccc(-c2ccccc2)cc1)Cc1coc2ccccc12.Cl", "values": [{"measurement": "Activity", "setting": "Staphylococcus aureus [1]", "value": "Active"}, {"measurement": "Activity", "setting": "Staphylococcus aureus [2]", "value": "Active"}, {"measurement": "AUC(0-t) at 24 h", "setting": "[3]", "value": 899, "unit": "ng·h/mL"}, {"measurement": "pIC50", "setting": "Cytochrome P450 3A4", "value": "< 5.00"}, {"measurement": "Activity", "setting": "Rattus norvegicus [4]", "value": "Non-Toxic"}, {"measurement": "Activity", "setting": "Rattus norvegicus [5]", "value": "Non-Toxic"}, {"measurement": "pIC50", "setting": "[6]", "value": 8.74}]}
